Experimental findings from ChEMBL document CHEMBL1154674, “Synthesis and evaluation of three 18F-labeled aminophenylbenzothiazoles as amyloid imaging agents” (J Med Chem, 2009) are described below.

Common to all, as to type: ADME, organism-based, Macaca mulatta
Series [1] can be described thus: Drug level in normal rhesus monkey pons assessed as standard uptake value at 96.3 MBq, iv after 32.5 mins by microPET. To be noted: in vivo.
The nature of series [2]: Drug level in normal rhesus monkey pons assessed as standard uptake value at 96.3 MBq, iv after 10 mins by microPET. The note with it: in vivo.
Series [3] can be described thus: Drug level in normal rhesus monkey parietal cortex assessed as standard uptake value at 96.3 MBq, iv after 115 mins by microPET. To be noted: in vivo.
The nature of series [4]: Drug level in normal rhesus monkey cerebellum assessed as standard uptake value at 96.3 MBq, iv after 0.5 mins by microPET. To be noted: in vivo. In short, it runs like this: (§1)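 One normal rhesus monkey, each tracer given iv via the vena saphena (81.2, 96.3 or 109.4 MBq), with 1 day between tracer injections. Dynamic brain μPET over 180 min used frames of 5 × 60 s, 5 × 120 s, 9 × 300 s and 12 × 600 s. Images were reconstructed by filtered back projection with a RAMP filter. Regional time-activity curves were expressed as SUV.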

Series [5] can be described thus: Drug level in normal rhesus monkey cerebellum assessed as standard uptake value at 96.3 MBq, iv after 10 mins by microPET. The note with it: in vivo. In short, it runs like this: as §1
The nature of series [6]: Drug level in normal rhesus monkey cerebellum assessed as standard uptake value at 96.3 MBq, iv after 4.5 mins by microPET. To be noted: in vivo, 0.075 h. The method in brief: as §1
Series [7] in a line: Drug level in normal rhesus monkey white matter assessed as standard uptake value at 96.3 MBq, iv after 22.5 mins by microPET. To be noted: in vivo, 0.375 h.
A short description of series [8]: Drug level in normal rhesus monkey thalamus assessed as standard uptake value at 96.3 MBq, iv after 75 mins by microPET. To be noted: in vivo, 1.25 h.
The nature of series [9]: Drug level in normal rhesus monkey parietal cortex assessed as standard uptake value at 96.3 MBq, iv after 165 mins by microPET. To be noted: in vivo, 2.75 h.
Series [10] is described as follows: Drug level in normal rhesus monkey frontal cortex assessed as standard uptake value at 96.3 MBq, iv after 10 mins by microPET. To be noted: in vivo.
Series [11] is described as follows: Drug level in normal rhesus monkey parietal cortex assessed as standard uptake value at 96.3 MBq, iv after 6 mins by microPET. To be noted: in vivo, 0.1 h.
The nature of series [12]: Drug level in normal rhesus monkey frontal cortex assessed as standard uptake value at 81.2 MBq, iv after 155 mins by microPET. The note with it: in vivo.
A short description of series [13]: Drug level in normal rhesus monkey frontal cortex assessed as standard uptake value at 81.2 MBq, iv after 0.5 mins by microPET. The note with it: in vivo. The method in brief: (§2)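 Single normal rhesus monkey; each tracer given iv via the vena saphena, with 1 day between tracer injections. Dynamic μPET ran 180 min (5×60 s, 5×120 s, 9×300 s, 12×600 s). Images were reconstructed by filtered back projection with a RAMP filter. Regional time-activity curves were expressed as SUV.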

Series [14] can be described thus: Drug level in normal rhesus monkey pons assessed as standard uptake value at 81.2 MBq, iv after 37.5 mins by microPET. The note with it: in vivo, 0.625 h.
Series [15] in a line: Drug level in normal rhesus monkey frontal cortex assessed as standard uptake value at 81.2 MBq, iv after 17.5 mins by microPET. To be noted: in vivo.
The nature of series [16]: Drug level in normal rhesus monkey cerebellum assessed as standard uptake value at 81.2 MBq, iv after 0.5 mins by microPET. To be noted: in vivo. The method in brief: as §1
The nature of series [17]: Drug level in normal rhesus monkey frontal cortex assessed as standard uptake value at 81.2 MBq, iv after 52.5 mins by microPET. To be noted: in vivo, 0.875 h.
Series [18] in a line: Drug level in normal rhesus monkey cerebellum assessed as standard uptake value at 152.9 MBq, iv after 2.5 mins by microPET. To be noted: in vivo. The method in brief: (§3)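 One normal rhesus monkey received each tracer via the vena saphena, with 1 day between injections. Dynamic μPET ran 180 min for 18F tracers (5×60 s, 5×120 s, 9×300 s, 12×600 s) and 90 min for the 11C tracer (5×60 s, 5×120 s, 9×300 s, 3×600 s). Filtered back-projection reconstruction (RAMP filter) was used. Time-activity curves were drawn to give regional SUV.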

Series [19] can be described thus: Drug level in normal rhesus monkey cerebellum assessed as standard uptake value at 152.9 MBq, iv after 12 mins by microPET. The note with it: in vivo, 0.2 h. In short, it runs like this: as §3
A short description of series [20]: Drug level in normal rhesus monkey pons assessed as standard uptake value at 152.9 MBq, iv after 8 mins by microPET. To be noted: in vivo.
Series [21] is described as follows: Drug level in normal rhesus monkey frontal cortex assessed as standard uptake value at 152.9 MBq, iv after 10 mins by microPET. To be noted: in vivo. In short, it runs like this:
(§4)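 Single normal rhesus monkey; tracer given iv via the vena saphena, 1 day apart from the other tracer injections. Dynamic μPET ran 90 min (5×60 s, 5×120 s, 9×300 s, 3×600 s). Images were reconstructed by filtered back projection with a RAMP filter. Regional time-activity curves were expressed as SUV.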

The nature of series [22]: Drug level in normal rhesus monkey pons assessed as standard uptake value at 152.9 MBq, iv after 32.5 mins by microPET. To be noted: in vivo.
A short description of series [23]: Drug level in normal rhesus monkey thalamus assessed as standard uptake value at 152.9 MBq, iv after 0.5 mins by microPET. The note with it: in vivo.
Series [24] can be described thus: Drug level in normal rhesus monkey white matter assessed as standard uptake value at 152.9 MBq, iv after 2.5 mins by microPET. To be noted: in vivo.
A short description of series [25]: Drug level in normal rhesus monkey white matter assessed as standard uptake value at 152.9 MBq, iv after 8 mins by microPET. The note with it: in vivo.
Series [26] in a line: Drug level in normal rhesus monkey parietal cortex assessed as standard uptake value at 152.9 MBq, iv after 75 mins by microPET. The note with it: in vivo, 1.25 h.
Series [27] is described as follows: Drug level in normal rhesus monkey pons assessed as standard uptake value at 152.9 MBq, iv after 37.5 mins by microPET. The note with it: in vivo, 0.625 h.
The nature of series [28]: Drug level in normal rhesus monkey cerebellum assessed as standard uptake value at 152.9 MBq, iv after 57.5 mins by microPET. The note with it: in vivo. In short, it runs like this:
as §3

A short description of series [29]: Drug level in normal rhesus monkey frontal cortex assessed as standard uptake value at 152.9 MBq, iv after 4.5 mins by microPET. To be noted: in vivo, 0.075 h. The method in brief:
as §4

The nature of series [30]: Drug level in normal rhesus monkey frontal cortex assessed as standard uptake value at 152.9 MBq, iv after 6 mins by microPET. To be noted: in vivo, 0.1 h. In short, it runs like this:
as §4

Series [31] can be described thus: Drug level in normal rhesus monkey thalamus assessed as standard uptake value at 109.4 MBq, iv after 87 mins by microPET. To be noted: in vivo, 1.45 h.
Series [32] is described as follows: Drug level in normal rhesus monkey parietal cortex assessed as standard uptake value at 109.4 MBq, iv after 63 mins by microPET. To be noted: in vivo, 1.05 h.
Series [33] is described as follows: Drug level in normal rhesus monkey frontal cortex assessed as standard uptake value at 109.4 MBq, iv after 22.5 mins by microPET. The note with it: in vivo, 0.375 h. In short, it runs like this: as §2
Series [34] in a line: Drug level in normal rhesus monkey thalamus assessed as standard uptake value at 109.4 MBq, iv after 0.875 mins by microPET. The note with it: in vivo, 52 s.
The nature of series [35]: Drug level in normal rhesus monkey pons assessed as standard uptake value at 109.4 MBq, iv after 117 mins by microPET. The note with it: in vivo, 1.95 h.
Series [36] is described as follows: Drug level in normal rhesus monkey thalamus assessed as standard uptake value at 109.4 MBq, iv after 111 mins by microPET. The note with it: in vivo.

`CN(C)c1ccc2nc(-c3ccc([18F])cc3)sc2c1`: the SUV turned out to be 1.67 in series [1]; 1.57 in [2]; 1.3 in series [3]; 0.54 in [4]; 1.69 in [5]; 1.63 in series [6]. Also, the SUV in [7] stood at 1.3; in [8], 2.19; in [9], 1.18; in series [10], 2.13; in [11], 2.16.

Consider `CNc1ccc2nc(-c3ccc([18F])cc3)sc2c1`, for which the SUV in series [12] was determined as 4.381; in series [13], 0.756; in [14], 5.487; in series [15] it was 5.789; in series [16], 0.735; in series [17] it was 5.321.

Consider `[11CH3]Nc1ccc(-c2nc3ccc(O)cc3s2)cc1` [PITTSBURGH COMPOUND B], for which the SUV in series [18] is reported as 1.545; in series [19], 2.252; in series [20], 2.153; in [21] it was 2.163; in [22] it was 1.365; in series [23] it was 0.038. In addition, the SUV in series [24] is given as 0.752; in series [25], 1.421; in [26] it was 0.682; in series [27], 1.229; in series [28] it was 0.764; in series [29] it was 2.11. Besides, in series [30], the SUV came out at 2.184.

Take `Nc1ccc2nc(-c3ccc([18F])cc3)sc2c1`: the SUV in series [31] was 4.98; in series [32] it was 4.18; in series [33] it was 5.16; in series [34] it was 2.43; in series [35] it was 4.76; in series [36], 4.72.
